# Rows were chosen to be rich in hits. Some 2.7% of all compounds tested hit in one or more screens of this group.
# PLK1 inh = human PLK1 kinase inhibitors, primary screen, biochemical, TR-FRET | Serine/threonine-protein kinase PLK1 (Homo sapiens), P53350 | actives 0.53% (n = 97,000) | recombinant PLK1 kinase, TR-FRET peptide phosphorylation | inhibition, % at 10 µM;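 active means inhibition of 50% or more in the single-concentration screen; inactive means inhibition below 50%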;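 further: 0% = DMSO max control and 100% = H-89 dihydrochloride min control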
# Target sequence (P53350 whole entry, looked up): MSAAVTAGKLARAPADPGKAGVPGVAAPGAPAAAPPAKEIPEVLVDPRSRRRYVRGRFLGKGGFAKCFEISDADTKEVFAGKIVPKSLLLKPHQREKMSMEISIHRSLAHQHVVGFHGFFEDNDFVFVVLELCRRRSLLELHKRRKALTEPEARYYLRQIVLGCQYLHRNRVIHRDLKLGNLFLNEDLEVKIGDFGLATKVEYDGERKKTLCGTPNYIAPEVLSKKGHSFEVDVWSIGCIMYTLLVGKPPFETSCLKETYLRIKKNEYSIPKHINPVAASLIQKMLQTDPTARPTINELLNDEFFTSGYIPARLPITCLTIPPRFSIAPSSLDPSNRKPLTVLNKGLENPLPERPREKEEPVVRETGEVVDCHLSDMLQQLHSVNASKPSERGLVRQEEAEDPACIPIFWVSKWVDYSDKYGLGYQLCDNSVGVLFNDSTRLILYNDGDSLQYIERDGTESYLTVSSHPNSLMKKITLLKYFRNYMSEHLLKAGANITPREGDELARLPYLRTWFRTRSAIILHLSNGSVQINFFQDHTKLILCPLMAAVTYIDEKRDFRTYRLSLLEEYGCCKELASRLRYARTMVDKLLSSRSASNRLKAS
# HIV Rev-RRE inh = HIV-1 Rev-RRE binding inhibitors, primary screen, biochemical, FRET, protein-RNA interaction; Rev peptide-RRE RNA binding; inhibition, % at 8 µM; actives 0.79% (n = 97,000); AID 704, 2007;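 active means inhibition above the screen-wide mean plus 3 SD, cut at about 35% in these data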;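 further: 0% = median DMSO wells and 100% = median Neomycin B control wells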
# Target sequence (P05866 whole entry, looked up): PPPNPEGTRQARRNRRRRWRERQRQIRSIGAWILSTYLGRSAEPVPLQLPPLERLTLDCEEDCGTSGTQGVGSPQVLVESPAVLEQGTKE
#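 assay system = Cy5-tagged RRE RNA duplex with fluorescein-tagged Rev peptide | incubation = 5 + 15 min at 25 °C | also added = labelled Rev peptide | measure = % inhibition of FRET ratio versus controls | benchmarks = DMSO wells as 0% and neomycin B wells as 100% inhibition | measured by = FRET fluorescence readout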
# PTPN22 inh 2 = PTPN22 phosphatase inhibitors, primary screen, biochemical, DiFMUP fluorescence, 2 µM | Tyrosine-protein phosphatase non-receptor type 22 (Homo sapiens), Q9Y2R2 | recombinant LYP catalytic domain | inhibition, % at 2 µM | actives 0.21% (n = 96,000) | AID 640, 2007;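 active means inhibition at 2 µM at or above a set limit, the screen mean plus 3 SD, cut at about 24% in these data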;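 further: 0% = DMSO with enzyme and 100% = enzyme fully blocked by orthovanadate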
# LYP act = LYP phosphatase activators, primary screen, biochemical, DiFMUP fluorescence, 2 µM. Tyrosine-protein phosphatase non-receptor type 22 (Homo sapiens), Q9Y2R2. recombinant LYP; 0 = plate median, 100 = signal doubled. activation, % at 2 µM. actives 0.11% (n = 96,000). AID 697, 2007;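 active means activation at 2 µM above a set limit, the mean plus 5 SD, cut at about 37% in these data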
# hDAT+cocaine = changed hDAT dopamine uptake under cocaine IC80, either direction, primary screen, cocaine antagonist project, cell-based, LLC-PK1 hDAT, [14C]-dopamine uptake, MLSMR; Sodium-dependent dopamine transporter (Homo sapiens), Q01959; LLC-PK1 hDAT cells, [14C]-dopamine uptake with cocaine IC80; actives deviate in either direction; B-score at 10 µM; actives 1.3% (n = 110,000); AID 449768, 2010;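 active means Z score or B-score, a plate-position-corrected score, falls beyond the plate's 99.7% confidence bounds, in either direction; inactive means both scores lie inside the 99.7% bounds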;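 further: scored against the spread of the other compound wells on the same plate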
# Plk1 PBD FP = Plk1 polo box domain binding inhibitors, primary screen, biochemical, fluorescence polarization; Plk1 PBD phosphopeptide binding; actives 0.13% (n = 97,000); inhibition, %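 (tested at about 20 µM)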; in the data active means inhibition above about 34%, passing the limit was not always enough
# The depositor's hits bear a star; · = no result given; [ ] = remark or other dose.
SMILES,PLK1 inh,HIV Rev-RRE inh,PTPN22 inh 2,LYP act,hDAT+cocaine,Plk1 PBD FP
Cc1cccc(NC(=O)c2cc(NC(=O)C3CCCCC3C(=O)O)ccc2N2CCCCC2)c1 (stereo not given),·,·,·,·,4.04*,·
CCC(C)NS(=O)(=O)c1ccc(S(=O)(=O)N(CC(=O)Nc2ccccc2)CC2CCCO2)cc1 (stereo not given),2.7,17.5,-2.6,3.5,-0.703,10.4
CC1CCN(c2cc(N3CCC(C)CC3)c([N+](=O)[O-])cc2/C=C(\C#N)c2nn(-c3ccccc3)c(N)c2C#N)CC1,55.4*,8.9,-4.8,6.4,0.16,-12.5
CCOC(=O)c1ccccc1NC(=O)CSc1nnnn1C1CCCCC1,-4.5,12.9,0.2,-1.2,-0.302,14.9
O=C1NC(=S)N/C1=C\c1cccc([N+](=O)[O-])c1,28.3,1.0,1.8,-0.2,-0.0861,0.2
Cc1ccc(-c2[nH]nc3c2C(c2ccsc2)C(C#N)=C(N)O3)cc1 (stereo not given),2.4,8.8,1.6,1.8,-0.0841,-5.7
COc1ccc(C2C(C(C)=O)=C(C)N=c3s/c(=C/c4ccc5c(c4)OCO5)c(=O)n32)cc1 (stereo not given),-8.3,43.6*,8.9,-5.5,-0.828,28.4
O=C(C1CC1)N1CCc2cc(S(=O)(=O)N3CCOCC3)ccc21,68.6*,12.5,3.7,-6.0,-0.181,15.8
COc1ccc(S(=O)(=O)N2CCN(C3CCN(Cc4ccccc4)CC3)CC2)cc1,1.4,5.2,-19.8,17.7,-1.76*,-10.6
Cc1cccc(C)c1NC(=O)COc1cccc(/C=N/NC(=O)C(=O)NCc2ccccc2)c1,-10.6,11.1,2.1,2.5,-0.222,1.7
O=C(CSc1nc(-c2ccccc2)nn1C(=O)c1ccccc1)Nc1cccc([N+](=O)[O-])c1,5.9,1.2,0.9,3.2,-0.9,-11.3
CCC(C)(C)n1nnnc1C(c1cccnc1)N1CCN(c2cccc(C(F)(F)F)c2)CC1 (stereo not given),-7.3,3.4,-1.1,1.0,0.473,-15.8
C/C(=N\NC(=O)c1ccccc1O)C1C(=O)c2ccccc2C1=O,-6.3,10.2,7.5,-7.9,-3.74*,-33.6
O=C(NCC1CCCC(CNC(=O)N2CCc3ccccc32)C1)N1CCc2ccccc21 (stereo not given),-9.1,3.9,-3.3,2.9,2.36,-18.0
CCn1c(COc2ccc(C)cc2)nnc1SCc1ccc(C#N)cc1,6.3,9.8,4.1,-0.8,3.02*,6.3
COc1ccc(C)cc1NC(=O)CN1CCN(C/C=C/c2ccccc2)CC1,-12.7,7.1,5.8,-7.3,0.97,-8.8
Cc1ccc(/C(C#N)=C\c2cn(C)c3ccccc23)cc1,-11.7,19.1,0.9,-0.8,-0.747,14.0
O=C(COC(=O)Cc1ccc(S(=O)(=O)N2CCOCC2)s1)NCc1ccc(Cl)cc1,-10.3,7.0,-1.1,-1.4,-0.0403,-7.3
Cc1cc(-c2ccccc2)n(-c2ccc(C(=O)N3CCN(c4ncccn4)CC3)cc2)n1,-3.6,1.1,-17.3,11.5,2.5*,19.6
NCCCC(=O)N1c2ccccc2Sc2ccccc21,65.6*,-8.6,·,·,-0.749,6.3
Cc1nc(Cl)c(C(=O)NC(=O)Nc2cccc(C(F)(F)F)c2)c(C)c1[N+](=O)[O-],-1.6,17.6,7.5,-7.0,-0.875,-5.8
O=C(Nc1ccc(S(=O)(=O)N2CCCc3ccccc32)cc1)C1CCCO1 (stereo not given),-13.2,9.0,-4.3,2.9,1.96,-19.6
CCOC(=O)C1=C(C)N=c2s/c(=C/c3ccco3)c(=O)n2C1c1cccc(OC)c1 (stereo not given),-8.2,15.2,13.8,-14.2,0.767,-4.2
Cc1[nH]nc2c1C(c1ccc(F)cc1)C(C#N)=C(N)O2 (stereo not given),56.7*,3.3,-1.1,-0.9,-0.659,7.8
CCC(=O)Nc1cccc(NC(=S)NC(=O)c2ccccc2Cl)c1,-8.9,-1.0,-0.3,5.9,2.71*,8.4
SMILES,PLK1 inh,HIV Rev-RRE inh,PTPN22 inh 2,LYP act,hDAT+cocaine,Plk1 PBD FP
CCN(CC)CCNC(=O)c1cn(CC)c2ccc(S(=O)(=O)N(C)C)cc2c1=O,-5.0,2.9,-4.8,2.5,-0.472,-18.9
CC(=O)N(Cc1c(C#N)c2ccccc2n1C)c1ccccc1,-11.8,7.5,-6.2,6.9,-0.573,-3.1
Cc1ccc(C)c(NC(=O)CCC(=O)OC(C(=O)c2ccccc2)c2ccccc2)c1 (stereo not given),-8.7,3.7,2.5,2.8,1.48,6.8
N#Cc1sc2nc(-c3ccccc3)cc(-c3ccco3)c2c1N,-3.0,37.0*,-6.0,7.3,-0.674,-23.0
CCOc1ccc2nc(NC(=O)CN3CCC(n4nnc5cc(F)ccc54)CC3)sc2c1,2.4,8.9,4.6,-5.1,4.3*,-13.4
COc1cccc(C(=O)CSc2nnnn2C2CCCCC2)c1,-5.3,3.7,6.8,-10.6,1.17,-1.5
COc1ccc(-n2nnnc2SCc2nc3ccccc3s2)cc1,-6.9,12.5,3.3,-2.3,4.1*,-15.0
On1c2c(c3c4nonc4ccc31)CCCC2,50.9*,15.1,-1.2,1.1,-2.38,5.8
CCN(CC)C(=O)C1CCCN(c2ncnc3c2cnn3-c2cccc(C)c2)C1 (stereo not given),·,·,·,·,3.28*,·
O=C(c1ccc(Br)o1)N1CCN=C1SCc1cccnc1,-11.5,0.2,-12.4,8.7,2.36*,-7.9
CCOC(=O)N1CCC(NC(=O)c2ccc3snnc3c2)CC1,·,·,·,·,2.76*,·
O=C(CCN1C(=O)c2ccccc2C1=O)Oc1ccc2ccccc2c1,-6.6,-0.3,75.0*,-74.4,1.33,20.9
O=C(c1ccc(Br)o1)N1CCN(c2ccccn2)CC1,-8.2,-1.4,2.4,-3.4,2.45*,5.8
O=S(=O)(N/N=C\c1cn(-c2ccccc2)nc1-c1ccccc1)c1ccccc1,-12.9,3.1,-1.9,4.0,0.854,5.5
COc1ccccc1NS(=O)(=O)c1cc([N+](=O)[O-])ccc1N/N=C/c1c[nH]c2ccccc12,-9.4,63.9*[fluorescence artefact?],5.7,-4.0,-0.0587,19.7
CCC(C)(C)n1c(=O)[nH]c2c(c1=O)CCC2,-18.6,5.9,-1.5,-1.3,3.02*,9.9
Cc1ccc2nc(/C(C#N)=C\c3cc(C)n(-c4cccc([N+](=O)[O-])c4)c3C)[nH]c2c1,-35.4,12.2,7.1,-5.2,0.467,-5.2

# From PubChem BioAssay
